According to ChEMBL document CHEMBL2390884, “Design, synthesis and antiproliferative activity studies of novel 1,2,3-triazole-dithiocarbamate-urea hybrids” (Eur J Med Chem, 2013):
Calls of active or inactive are those of the source. The calls are words filed in the database; no cut-off is given here.

Legend:
[1] = Cytotoxicity against human EC9706 cells after 72 hrs by MTT assay; type: functional, cell-based; details: EC9706, 72 h
MCF7 = experiment: Cytotoxicity against human MCF7 cells after 72 hrs by MTT assay; type: functional, cell-based; details: MCF7, 72 h
SMMC-7721 = experiment: Cytotoxicity against human SMMC7721 cells after 72 hrs by MTT assay; type: functional, cell-based; details: SMMC-7721, 72 h
MGC-803 [2] = experiment: Cytotoxicity against human MGC803 cells after 72 hrs by MTT assay; type: functional, cell-based; details: MGC-803, 72 h
MGC-803 [3] = experiment: Induction of apoptosis in human MGC803 cells assessed as nuclear fragmentation at 0.25 to 1 uM after 12 hrs by Hoechst 33258 staining-based fluorescence microscopy; type: functional, cell-based
How it was run: (§1)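 MGC-803 cells seeded at 8×10^3 cells/well, treated 12 h at 0, 0.25, 0.5 or 1.0 µmol/L; cells collected, fixed, stained 20 min with Hoechst 33258, washed with PBS; nuclear shrinkage, chromatin condensation, intense fluorescence and fragmentation scored by fluorescence microscopy.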

MGC-803 [4] = experiment: Induction of apoptosis in human MGC803 cells assessed as chromatin condensation at 0.25 to 1 uM after 12 hrs by Hoechst 33258 staining-based fluorescence microscopy; type: functional, cell-based; how it was run: as §1
MGC-803 [5] = experiment: Induction of apoptosis in human MGC803 cells assessed as nuclear shrinkage at 0.25 to 1 uM after 12 hrs by Hoechst 33258 staining-based fluorescence microscopy; type: functional, cell-based; how it was run: as §1
HEK293 = experiment: Cytotoxicity against human HEK293 cells up to 55 uM after 72 hrs by MTT assay; type: cell-based; details: hek293, 72 h
How it was run: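 HEK293 cells seeded at 5×10^3 per well, grown 24 h at 37°C, then medium replaced with compound-containing medium over a concentration range; 72 h exposure; MTT (5 mg/mL stock) added for 4 h at 37°C, formazan dissolved in DMSO, absorbance read at 570 nm. Triplicate per concentration, experiment repeated three times.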

MGC-803 [6] = experiment: Cell cycle arrest in human MGC803 cells assessed as reduction in G1 phase accumulation after 12 to 24 hrs by propidium iodide staining-based flow cytometry; type: functional
How it was run: (§2)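 Exponentially growing MGC-803 cells (5×10^5) treated at 0, 0.25, 0.5 or 1.0 µmol/L for 12 or 24 h; cells collected, fixed in ice-cold 70% ethanol, treated with buffer containing RNAse A and 0.1% Triton X-100, stained with PI; DNA content analysed by flow cytometry to give percentages of cells in G1, S and G2/M phases.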

MGC-803 [7] = experiment: Cell cycle arrest in human MGC803 cells assessed as reduction in S phase accumulation after 12 to 24 hrs by propidium iodide staining-based flow cytometry; type: functional; how it was run: as §2
MGC-803 [8] = experiment: Cell cycle arrest in human MGC803 cells assessed as accumulation at G2/M phase after 12 to 24 hrs by propidium iodide staining-based flow cytometry; type: functional; how it was run: as §2
MGC-803 [9] = experiment: Cell cycle arrest in human MGC803 cells assessed as reduction in S phase accumulation at 0.25 to 1 uM by propidium iodide staining-based flow cytometry; type: functional; details: TDE = time-dependent effect; how it was run: as §2
MGC-803 [10] = experiment: Cell cycle arrest in human MGC803 cells assessed as accumulation at G2/M phase at 0.25 to 1 uM by propidium iodide staining-based flow cytometry; type: functional; details: TDE = time-dependent effect; how it was run: as §2
MGC-803 [11] = experiment: Cell cycle arrest in human MGC803 cells assessed as reduction in G1 phase accumulation at 0.25 to 1 uM by propidium iodide staining-based flow cytometry; type: functional; details: TDE = time-dependent effect; how it was run: as §2
MGC-803 [12] = experiment: Cell cycle arrest in human MGC803 cells assessed as accumulation at G2/M phase at 1 uM after 24 hrs by propidium iodide staining-based flow cytometry; type: functional; how it was run: as §2
MGC-803 [13] = experiment: Cell cycle arrest in human MGC803 cells assessed as accumulation at G2/M phase at 0.25 uM after 24 hrs by propidium iodide staining-based flow cytometry; type: functional; how it was run: as §2
MGC-803 [14] = experiment: Cell cycle arrest in human MGC803 cells assessed as accumulation at G2/M phase at 0.5 uM after 24 hrs by propidium iodide staining-based flow cytometry; type: functional; how it was run: as §2
MGC-803 [15] = experiment: Cell cycle arrest in human MGC803 cells assessed as accumulation at G2/M phase at 1 uM after 12 hrs by propidium iodide staining-based flow cytometry; type: functional; how it was run: as §2
MGC-803 [16] = experiment: Cell cycle arrest in human MGC803 cells assessed as accumulation at G2/M phase at 0.5 uM after 12 hrs by propidium iodide staining-based flow cytometry; type: functional; how it was run: as §2
MGC-803 [17] = experiment: Cell cycle arrest in human MGC803 cells assessed as accumulation at S phase at 1 uM after 24 hrs by propidium iodide staining-based flow cytometry; type: functional; how it was run: as §2
MGC-803 [18] = experiment: Cell cycle arrest in human MGC803 cells assessed as accumulation at G2/M phase at 0.25 uM after 12 hrs by propidium iodide staining-based flow cytometry; type: functional; how it was run: as §2
MGC-803 [19] = experiment: Cell cycle arrest in human MGC803 cells assessed as accumulation at S phase at 0.5 uM after 24 hrs by propidium iodide staining-based flow cytometry; type: functional; how it was run: as §2
MGC-803 [20] = experiment: Cell cycle arrest in human MGC803 cells assessed as accumulation at S phase at 0.25 uM after 24 hrs by propidium iodide staining-based flow cytometry; type: functional; how it was run: as §2
MGC-803 [21] = experiment: Cell cycle arrest in human MGC803 cells assessed as accumulation at S phase at 1 uM after 12 hrs by propidium iodide staining-based flow cytometry; type: functional; how it was run: as §2
MGC-803 [22] = experiment: Cell cycle arrest in human MGC803 cells assessed as accumulation at S phase at 0.5 uM after 12 hrs by propidium iodide staining-based flow cytometry; type: functional; how it was run: as §2
MGC-803 [23] = experiment: Cell cycle arrest in human MGC803 cells assessed as accumulation at S phase at 0.25 uM after 12 hrs by propidium iodide staining-based flow cytometry; type: functional; how it was run: as §2
MGC-803 [24] = experiment: Cell cycle arrest in human MGC803 cells assessed as accumulation at G0/G1 phase at 0.5 uM after 24 hrs by propidium iodide staining-based flow cytometry; type: functional; how it was run: as §2
MGC-803 [25] = experiment: Cell cycle arrest in human MGC803 cells assessed as accumulation at G0/G1 phase at 1 uM after 24 hrs by propidium iodide staining-based flow cytometry; type: functional; how it was run: as §2
MGC-803 [26] = experiment: Cell cycle arrest in human MGC803 cells assessed as accumulation at G0/G1 phase at 0.25 uM after 24 hrs by propidium iodide staining-based flow cytometry; type: functional; how it was run: as §2
MGC-803 [27] = experiment: Cell cycle arrest in human MGC803 cells assessed as accumulation at G0/G1 phase at 1 uM after 12 hrs by propidium iodide staining-based flow cytometry; type: functional; how it was run: as §2
MGC-803 [28] = experiment: Cell cycle arrest in human MGC803 cells assessed as accumulation at G0/G1 phase at 0.5 uM after 12 hrs by propidium iodide staining-based flow cytometry; type: functional; how it was run: as §2
MGC-803 [29] = experiment: Cell cycle arrest in human MGC803 cells assessed as accumulation at G0/G1 phase at 0.25 uM after 12 hrs by propidium iodide staining-based flow cytometry; type: functional; how it was run: as §2

CCNC(=O)N1CCN(C(=S)SCc2cn(Cc3ccc(C)cc3)nn2)CC1
IC50 [1]: > 128 µM | IC50 (MCF7): > 128 µM | IC50 (SMMC-7721): > 128 µM | IC50 (MGC-803 [2]): 19.8 µM

Cc1ccc(Cn2cc(CSC(=S)N3CCN(C(=O)NC(C)C)CC3)nn2)cc1
IC50 [1]: > 128 µM | IC50 (MCF7): 4.63 µM | IC50 (SMMC-7721): > 128 µM | IC50 (MGC-803 [2]): 16.6 µM

CC(C)NC(=O)N1CCN(C(=S)SCc2cn(Cc3ccc(Cl)cc3)nn2)CC1
IC50 [1]: 25.6 µM | IC50 (MCF7): > 128 µM | IC50 (SMMC-7721): > 128 µM | IC50 (MGC-803 [2]): 19.9 µM

CCN(C)C(=O)N1CCN(C(=S)SCc2cn(Cc3cc(OC)c(OC)c(OC)c3)nn2)CC1
IC50 [1]: > 128 µM | IC50 (MCF7): 68.5 µM | IC50 (SMMC-7721): > 128 µM | IC50 (MGC-803 [2]): 85.7 µM

CCNC(=O)N1CCN(C(=S)SCc2cn(Cc3ccc(F)cc3)nn2)CC1
IC50 [1]: 27.8 µM | IC50 (MCF7): 3.66 µM | IC50 (SMMC-7721): 44.4 µM | IC50 (MGC-803 [2]): 2.17 µM

O=C(NCc1ccccc1)N1CCN(C(=S)SCc2cn(Cc3ccccc3F)nn2)CC1
IC50 [1]: 38.1 µM | IC50 (MCF7): 38.1 µM | IC50 (SMMC-7721): > 128 µM | IC50 (MGC-803 [2]): 13.3 µM

COc1ccc(Cn2cc(CSC(=S)N3CCN(C(N)=O)CC3)nn2)cc1
IC50 [1]: > 128 µM | IC50 (MCF7): > 128 µM | IC50 (SMMC-7721): > 128 µM | IC50 (MGC-803 [2]): > 128 µM

CC(C)NC(=O)N1CCN(C(=S)SCc2cn(Cc3ccccc3F)nn2)CC1
Activity (MGC-803 [3]): Active | Activity (MGC-803 [4]): Active | Activity (MGC-803 [5]): Active | Activity (HEK293): Non-toxic | IC50 [1]: 20.8 µM | IC50 (MCF7): 1.86 µM | IC50 (SMMC-7721): 7.13 µM | IC50 (MGC-803 [2]): 1.62 µM | Activity (MGC-803 [6]): Dose-dependent effect | Activity (MGC-803 [7]): Dose-dependent effect | Activity (MGC-803 [8]): Dose-dependent effect | Activity (MGC-803 [9]): tde | Activity (MGC-803 [10]): tde | Activity (MGC-803 [11]): tde | Activity (MGC-803 [12]): 74.95% | Activity (MGC-803 [13]): 32.93% | Activity (MGC-803 [14]): 68.71% | Activity (MGC-803 [15]): 59.86% | Activity (MGC-803 [16]): 50.35% | Activity (MGC-803 [17]): 15.66% | Activity (MGC-803 [18]): 21.86% | Activity (MGC-803 [19]): 17.4% | Activity (MGC-803 [20]): 35.96% | Activity (MGC-803 [21]): 39.11% | Activity (MGC-803 [22]): 26.26% | Activity (MGC-803 [23]): 39.06% | Activity (MGC-803 [24]): 10.9% | Activity (MGC-803 [25]): 2.99% | Activity (MGC-803 [26]): 31.47% | Activity (MGC-803 [27]): 6.02% | Activity (MGC-803 [28]): 19.1% | Activity (MGC-803 [29]): 38.7%

O=C(NC1CCCCC1)N1CCN(C(=S)SCc2cn(Cc3ccccc3F)nn2)CC1
IC50 [1]: 84.9 µM | IC50 (MCF7): 85 µM | IC50 (SMMC-7721): > 128 µM | IC50 (MGC-803 [2]): 36.5 µM

NC(=O)N1CCN(C(=S)SCc2cn(Cc3ccccc3F)nn2)CC1
IC50 [1]: 43.1 µM | IC50 (MCF7): > 128 µM | IC50 (SMMC-7721): > 128 µM | IC50 (MGC-803 [2]): 11.3 µM

COc1cc(Cn2cc(CSC(=S)N3CCN(C(N)=O)CC3)nn2)cc(OC)c1OC
IC50 [1]: > 128 µM | IC50 (MCF7): > 128 µM | IC50 (SMMC-7721): > 128 µM | IC50 (MGC-803 [2]): > 128 µM

CCN(C)C(=O)N1CCN(C(=S)SCc2cn(Cc3ccccc3F)nn2)CC1
IC50 [1]: 15.6 µM | IC50 (MCF7): 7.21 µM | IC50 (SMMC-7721): 19.7 µM | IC50 (MGC-803 [2]): 5.86 µM

O=c1[nH]cc(F)c(=O)[nH]1 [FLUOROURACIL]
IC50 [1]: 0.32 µM | IC50 (MCF7): 7.33 µM | IC50 (SMMC-7721): 26.7 µM | IC50 (MGC-803 [2]): 7.14 µM

Cc1ccc(Cn2cc(CSC(=S)N3CCN(C(N)=O)CC3)nn2)cc1
IC50 [1]: > 128 µM | IC50 (MCF7): > 128 µM | IC50 (SMMC-7721): > 128 µM | IC50 (MGC-803 [2]): 29.9 µM
